Assay results from ChEMBL document CHEMBL1146755, “Potent nonpeptide vasopressin receptor antagonists based on oxazino- and thiazinobenzodiazepine templates” (Bioorg Med Chem Lett, 2004).

Assays:
Vasopressin V2 receptor [1] = target: T1, Vasopressin V2 receptor (Homo sapiens, UniProt P30518); assay: Inhibition of 1 nM AVP-induced cAMP accumulation in cells expressing human vasopressin V2 receptor; assay type: functional
Method in brief: (§1)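 HEK-293 cells expressing human receptor stimulated with 1 nM AVP; antagonism read as change in intracellular Ca2+ (V1a) or cAMP accumulation (V2).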

Vasopressin V1a receptor [2] = target: T2, Vasopressin V1a receptor (Homo sapiens, UniProt P37288); assay: Inhibition of 1 nM AVP-induced calcium mobilisation in cells expressing human vasopressin V1a receptor; method in brief: as §1
Target sequence in this assay (P37288 whole entry): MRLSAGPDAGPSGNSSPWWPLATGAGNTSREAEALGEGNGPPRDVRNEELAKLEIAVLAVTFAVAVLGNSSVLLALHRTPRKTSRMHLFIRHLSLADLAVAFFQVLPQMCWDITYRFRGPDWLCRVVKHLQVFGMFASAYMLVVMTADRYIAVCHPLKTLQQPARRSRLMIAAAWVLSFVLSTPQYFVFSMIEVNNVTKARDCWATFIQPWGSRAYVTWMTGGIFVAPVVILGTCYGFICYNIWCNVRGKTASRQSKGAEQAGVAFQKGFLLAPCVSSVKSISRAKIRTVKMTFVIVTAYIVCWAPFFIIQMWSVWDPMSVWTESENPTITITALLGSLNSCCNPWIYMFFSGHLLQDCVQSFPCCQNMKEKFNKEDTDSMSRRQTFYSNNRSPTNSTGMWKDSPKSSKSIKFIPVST

Vasopressin V2 receptor [3] = target: T1, Vasopressin V2 receptor; assay: Inhibition of [3H]AVP binding to recombinant human vasopressin V2 receptor
Method in brief: (§2)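 Competition binding on membranes from HEK-293 cells transfected with recombinant human V1a or V2 receptor; Ki values reported in nM.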

Vasopressin V1a receptor [4] = target: T2, Vasopressin V1a receptor; assay: Inhibition of [3H]AVP binding to recombinant human vasopressin V1a receptor; method in brief: as §2
Target sequence in this assay (P37288 whole entry): as above

Vasopressin V1a receptor [5] = target: T2, Vasopressin V1a receptor; assay: Inhibition of [3H]AVP binding to recombinant human vasopressin V1a receptor at 100 nM
Target sequence in this assay (P37288 whole entry, looked up): as the sequence (P37288 whole entry) above

Vasopressin V1a receptor [6] = target: T2, Vasopressin V1a receptor; assay: Inhibition of [3H]AVP binding to recombinant human vasopressin V1a receptor at 1000 nM
Target sequence in this assay (P37288 whole entry, looked up): as the sequence (P37288 whole entry) above

T1 sequence (P30518 whole entry): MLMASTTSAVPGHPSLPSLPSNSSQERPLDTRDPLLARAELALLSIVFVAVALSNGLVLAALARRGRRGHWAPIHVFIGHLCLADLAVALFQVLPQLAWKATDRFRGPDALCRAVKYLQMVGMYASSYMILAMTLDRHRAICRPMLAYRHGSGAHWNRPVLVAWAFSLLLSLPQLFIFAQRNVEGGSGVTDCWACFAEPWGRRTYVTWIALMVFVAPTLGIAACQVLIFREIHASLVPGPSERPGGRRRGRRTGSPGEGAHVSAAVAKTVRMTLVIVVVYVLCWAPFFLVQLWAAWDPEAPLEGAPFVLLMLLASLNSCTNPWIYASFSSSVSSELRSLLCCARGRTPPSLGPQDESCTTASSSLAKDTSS

| Ki (Vasopressin V2 receptor [1]) | Ki (Vasopressin V1a receptor [2]) | Ki (Vasopressin V2 receptor [3]) | Ki (Vasopressin V1a receptor [4]) | inhibition (Vasopressin V1a receptor [5]) | inhibition (Vasopressin V1a receptor [6]) | Compound |
| --- | --- | --- | --- | --- | --- | --- |
|  |  | 10 nM | Not Active |  |  | Cc1cc(NC(=O)c2ccccc2-c2ccccc2)ccc1C(=O)N1CC2CSCCN2Cc2ccccc21 (centres undefined) |
|  |  | 10 nM | Not Active |  |  | O=C(Nc1ccc(C(=O)N2CC3CSCCN3Cc3ccccc32)c(F)c1)c1ccccc1-c1ccccc1 (centres undefined) |
| 4 nM | 0.6 µM | 0.9 nM | 24 nM |  |  | O=C(Nc1ccc(C(=O)N2C[C@H]3COCCN3Cc3ccccc32)c(Cl)c1)c1ccccc1-c1ccccc1 |
|  |  | 9 nM | Not Active |  |  | O=C(Nc1ccc(C(=O)N2CC3CSCCN3Cc3ccc(F)cc32)cc1)c1ccccc1-c1ccccc1 (centres undefined) |
| 17 nM | 14 µM | 3.7 nM | 250 nM |  |  | O=C(Nc1ccc(C(=O)N2C[C@H]3CSCCN3Cc3ccccc32)c(Cl)c1)c1ccccc1-c1ccccc1 |
| 300 nM | 14 µM | 60 nM | Not Active |  |  | Cc1ccc(F)cc1C(=O)Nc1ccc(C(=O)N2CC3CSCCN3Cc3ccccc32)c(Cl)c1 (centres undefined) |
|  | 1.6 µM |  | 30 nM |  |  | O=C(Nc1ccc(C(=O)N2C[C@H]3COCCN3Cc3ccccc32)c(Cl)c1)c1ccc(O)cc1-c1ccccc1 |
| 12 nM | 6.4 µM | 11 nM |  |  | 62% | O=C(Nc1ccc(C(=O)N2C[C@H]3COCCN3Cc3ccccc32)c(Cl)c1)c1cc(F)ccc1-c1ccccc1 |
|  |  | 10 nM | Not Active |  |  | O=C(Nc1ccc(C(=O)N2CC3CSCCN3Cc3cccc(Cl)c32)cc1)c1ccccc1-c1ccccc1 (centres undefined) |
| 11 nM | 4.2 µM | 4.2 nM | Not Active |  |  | O=C(Nc1ccc(C(=O)N2C[C@H]3COCCN3Cc3ccccc32)c(Cl)c1)c1ccccc1-c1ccc(O)cc1 |
|  | 8 µM |  | 49 nM |  |  | O=C(Nc1ccc(C(=O)N2CC3CSCCN3Cc3ccccc32)cc1)c1ccccc1-c1ccccc1 (centres undefined) |

The remaining lines, values behind:

| Compound | Ki (Vasopressin V2 receptor [1]) | Ki (Vasopressin V1a receptor [2]) | Ki (Vasopressin V2 receptor [3]) | Ki (Vasopressin V1a receptor [4]) | inhibition (Vasopressin V1a receptor [5]) | inhibition (Vasopressin V1a receptor [6]) |
| --- | --- | --- | --- | --- | --- | --- |
| O=C(Nc1ccc(C(=O)N2C[C@H]3COCCN3Cc3ccccc32)c(Cl)c1)c1cc(O)ccc1-c1ccccc1 | 70 nM | 1.9 µM | 13 nM | Not Active |  |  |
| COc1ccc(-c2ccccc2)c(C(=O)Nc2ccc(C(=O)N3C[C@H]4COCCN4Cc4ccccc43)c(Cl)c2)c1 |  |  | 17 nM | Not Active |  |  |
| Cc1ccc(F)cc1C(=O)Nc1ccc(C(=O)N2Cc3cccn3Cc3ccccc32)c(Cl)c1 [LIXIVAPTAN] | 23 nM | 6 µM | 2.3 nM | 44 nM |  |  |
| Cc1ccc(F)cc1C(=O)Nc1ccc(C(=O)N2C[C@H]3COCCN3Cc3ccccc32)c(Cl)c1 | 12 nM | 2 µM | 2.8 nM | 100 nM |  |  |
| COc1cc(NC(=O)c2ccccc2-c2ccccc2)ccc1C(=O)N1CC2CSCCN2Cc2ccccc21 (centres undefined) |  |  | 15 nM | Not Active |  |  |
| O=C(Nc1ccc(C(=O)N2CC3CSCCN3Cc3ccc(F)c(F)c32)cc1)c1ccccc1-c1ccccc1 (centres undefined) |  |  | 18 nM | Not Active |  |  |
| O=C(Nc1ccc(C(=O)N2CC3CSCCN3Cc3ccccc32)c(Cl)c1)c1ccc(F)cc1-c1ccccc1 (centres undefined) |  |  | 3.7 nM | 410 nM |  |  |
| O=C(Nc1ccc(C(=O)N2CC3CS(=O)(=O)CCN3Cc3ccccc32)cc1)c1ccccc1-c1ccccc1 (centres undefined) | 40 nM | 1.4 µM | 65 nM | Not Active |  |  |
| O=C(Nc1ccc(C(=O)N2CC3CSCCN3Cc3ccccc32)c(Cl)c1)c1cc(F)ccc1-c1ccccc1 (centres undefined) | 70 nM | 14 µM | 37 nM | Not Active |  |  |
| O=C(Nc1ccc(C(=O)N2C[C@H]3COCCN3Cc3ccccc32)cc1)c1ccccc1-c1ccccc1 | 16 nM |  | 3.7 nM |  | 69% |  |
| O=C(Nc1ccc(C(=O)N2CC3CSCCN3Cc3ccccc32)c(O)c1)c1ccccc1-c1ccccc1 (centres undefined) |  |  | 3.2 nM | 110 nM |  |  |
| COc1cccc(-c2ccccc2C(=O)Nc2ccc(C(=O)N3C[C@H]4COCCN4Cc4ccccc43)c(Cl)c2)c1 | 2 nM | 3.4 µM | 3.7 nM | Not Active |  |  |
| O=C(Nc1ccc(C(=O)N2CC3COCCN3Cc3ccccc32)c(Cl)c1)c1ccccc1-c1ccccc1 (single isomer, unassigned) | 170 nM | 14 µM | 15 nM | 640 nM |  |  |
| O=C(Nc1ccc(C(=O)N2C[C@H]3COCCN3Cc3ccccc32)c(Cl)c1)c1ccccc1-c1cccc(O)c1 | 20 nM | 11 µM | 5 nM | Not Active |  |  |
| COc1ccc(C(=O)Nc2ccc(C(=O)N3C[C@H]4COCCN4Cc4ccccc43)c(Cl)c2)c(-c2ccccc2)c1 | 5 nM | 1.3 µM | 4.2 nM | Not Active |  |  |
| O=C(Nc1ccc(C(=O)N2CC3CSCCN3Cc3ccccc32)c(Cl)c1)c1ccccc1-c1ccccc1 (centres undefined) |  |  | 11 nM | 490 nM |  |  |
| O=C(Nc1ccc(C(=O)N2C[C@H]3CSCCN3Cc3ccccc32)cc1)c1ccccc1-c1ccccc1 |  | 1.4 µM |  | 84 nM |  |  |
| O=C(Nc1ccc(C(=O)N2C[C@@H]3CSCCN3Cc3ccccc32)cc1)c1ccccc1-c1ccccc1 |  | 1.3 µM |  | 290 nM |  |  |
| COc1ccc(-c2ccccc2C(=O)Nc2ccc(C(=O)N3C[C@H]4COCCN4Cc4ccccc43)c(Cl)c2)cc1 | 3 nM | 1.9 µM | 2.8 nM | Not Active |  |  |
| Cc1ccc2c(c1)N(C(=O)c1ccc(NC(=O)c3ccccc3-c3ccccc3)cc1)CC1CSCCN1C2 (centres undefined) | 23 nM | 14 µM | 8 nM | 18 nM |  |  |
| O=C(Nc1ccc(C(=O)N2C[C@H]3COCCN3Cc3ccccc32)c(Cl)c1)c1ccc(F)cc1-c1ccccc1 | 2 nM | 0.7 µM | 1.9 nM | Not Active |  |  |
